Rows were chosen to be rich in hits. Some 1.1% of all compounds tested hit in one or more screens of this group.
miR-122 sensor – miR-122 inhibition in Huh7 cells; Huh7 miR-122 Renilla luciferase sensor, 48 h; neutral wells = 0, positive control = 100; activation (reporter increase), % at 12.5 µM; hit rate 0.3% among 340,000; AID 602342;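 active = mean replicate activation score at least 90 and every replicate individually at or above 90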;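 also: higher luciferase means less miR-122 activity so hits act as miR-122 inhibitors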
Cneo AK release – Cryptococcus neoformans lysis via adenylate kinase release | C. neoformans lysis, adenylate kinase release luminescence, 4 h; normalised: neutral wells 0, clomiphene wells 100 | lysis activity, % at 15 µM | hit rate 0.2% among 360,000 | AID 651654;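 active = mean lysis activity across replicates of at least 80%, whatever share of replicates individually reach that level; inactive = mean lysis activity below 80%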
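Schedule: static 4 h at 37 °C with compound, 1 h detection; system: C. neoformans cells; benchmarks: Clomiphene as positive control; buffer or medium: fresh YPD medium; measure: luminescence rise reflecting yeast cell lysis; measured by: luminescent adenylate kinase detection reagent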
CAL PDZ FP-1 – inhibitors of human CAL PDZ peptide binding | hit rate 0.92% among 300,000 | Q9HD26 | AID 602252 | inhibition, % at 24.9 µM | purified CAL PDZ, TMR-peptide fluorescence polarization, 1 h;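 active = mean inhibition of at least 30% with at least half of replicates also reaching 30%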
CAL PDZ FP-2 – human CAL PDZ-peptide interaction inhibition | Q9HD26 | purified CAL PDZ, TMR-peptide fluorescence polarization, 1 h | inhibition, % at 20 µM | hit rate 0.02% among 330,000;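 active = highest replicate inhibition of at least 40%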
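Material – purified CerCALP PDZ construct · Detection – FP readout, S and P plane fluorescence · Measure – percent inhibition from loss of millipolarization · Controls – unlabelled peptide for full inhibition, DMSO wells as neutral · Probe or stimulus – TMR-labelled reporter peptide T*-PRC34 bound in PDZ groove · Times – 1 h at RT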
PglD inh – inhibitors of Campylobacter jejuni PglD acetyltransferase; purified PglD enzyme, DTNB colorimetric CoA detection; inhibition, % at 12.5 µM; hit rate 0.098% among 360,000; in the data active = inhibition above about 16%, passing the limit was not always enough
Hits are given with their value; - = inactive; ? = inconclusive; . = no result shown; ! = not confirmed by another sample; [ ] = another dose, or the depositor's remark.

SMILES	miR-122 sensor	Cneo AK release	CAL PDZ FP-1	CAL PDZ FP-2	PglD inh
CC(C)NC(=O)N(C)C[C@H]1OCCCC[C@@H](C)Oc2ccc(NS(C)(=O)=O)cc2C(=O)N([C@@H](C)CO)C[C@@H]1C	-	-	.	.	-
CC(C)CN(C(=O)c1cc(=O)[nH]c2ccccc12)c1c(N)n(Cc2ccccc2)c(=O)[nH]c1=O	-	-	-	-	-
CC(=O)Nc1ccc(S(=O)(=O)NCCc2c[nH]c3ccc(C)cc23)cc1	-	-	31	-	-
Cc1ccnc(NC(=O)CCCOc2cc(=O)n(C)c3ccccc23)c1	183.1!	-	-	-	-
CCOC(=O)Cn1c2ccccc2c2nc3ccccc3nc21	-	-	42.3	-	-
O=C(Nc1cccc(C(F)(F)F)c1)Oc1ccc(Cl)c2cccnc12	-	-	35.2	-	-
C[C@@H]1CCCCO[C@@H](CN(C)Cc2ccc3c(c2)OCO3)[C@@H](C)CN([C@H](C)CO)C(=O)c2cc(NS(=O)(=O)c3ccc(F)cc3)ccc2O1	-	113	.	.	-
COc1ccccc1-c1cn(CC[C@@H]2CC[C@@H](NC(=O)C3CCCCC3)[C@H](CO)O2)nn1	.	-	.	.	-
O=[N+]([O-])c1ccc(N/N=C/c2c[nH]c3ccccc23)c(S(=O)(=O)Nc2ccc(Cl)cc2)c1	162	-	-	-	-
CN(Cc1nc2ccccc2[nH]1)Cc1nc(CC2CC2)no1	-	.	-	-	.
O=C(CN1C(=O)NC2(CCCCCC2)C1=O)Nc1ccccc1[N+](=O)[O-]	159	.	-	-	.
C[C@H](CO)N1C[C@H](C)[C@@H](CN(C)CC2CCCCC2)Oc2ccc(NC(=O)Nc3ccc(F)cc3)cc2C1=O	-	-	.	.	-
O=C(CCCc1nc(-c2ccc(Cl)cc2)no1)NC1CCCC1	-	-	74	-	-
COc1ccccc1NS(=O)(=O)c1cc(NC(=O)c2cccs2)ccc1N1CCOCC1	112	.	-	-	.
CN(C[C@H]1N[C@@H](CO)[C@H]1c1ccc(-c2cccc(F)c2)cc1)S(C)(=O)=O	?	99	.	.	-
CCN(CC)C(=O)Oc1ccc(Cl)c2cccnc12	-	-	-	-	-
CCCCNCc1cc(OCC)c(OCC(N)=O)cc1Br	-	-	38	-	-
COc1cccc(S(=O)(=O)Nc2ccc3c(c2)[C@@H]2C[C@@H](CC(=O)NCc4cccc(F)c4)O[C@H](CO)[C@@H]2O3)c1	-	106	.	.	-
S=C(Nc1ccc(Cl)c(Cl)c1)NN1CCOCC1	-	-	-	-	-
Cc1nnc(SC(C(=O)Nc2ccc(Cl)c([N+](=O)[O-])c2)c2ccccc2)[nH]c1=O (stereo unspecified)	.	-	62	-	-
Cn1c(=O)[nH]c(=O)c2c1nc(Br)n2Cc1cccc(Br)c1	-	-	-	-	-
Cn1cnnc1SCC(=O)Nc1ccc(OCc2ccccc2)cc1	.	.	41	-	.
S=C(N/N=C/c1ccc2ncccc2c1)Nc1ccccc1	.	.	33	-	.
COc1cc(C(=O)Nc2nnc(SC)s2)c([N+](=O)[O-])cc1OC	.	.	-	-	.
C[C@@H]1CN([C@H](C)CO)C(=O)c2cc(NC(=O)Nc3ccc4c(c3)OCO4)ccc2O[C@@H](C)CCCCO[C@H]1CN(C)C(=O)C1CCCCC1	-	-	.	.	-
SMILES	miR-122 sensor	Cneo AK release	CAL PDZ FP-1	CAL PDZ FP-2	PglD inh
C[C@@H]1CN([C@@H](C)CO)C(=O)c2cc(NC(=O)CCN3CCOCC3)ccc2O[C@@H]1CN(C)Cc1ccc(C(=O)O)cc1	-	95	.	.	-
COc1cccc(NC(=S)N2CCC(Cc3ccccc3)CC2)c1	-	117	-	-	-
Cc1ccc(S(=O)(=O)Nc2cccc3c2O[C@@H](CN(C)Cc2ccc4c(c2)OCO4)[C@H](C)CN([C@@H](C)CO)C3=O)cc1	-	-	.	.	-
O=C(CN1C(=O)NC2NC(=O)NC21)NC1CCCCC1 (stereo unspecified)	-	-	39	-	-
O=C(Nc1cccc(Cl)c1)N1C[C@@H]2[C@H](c3ccccc31)[C@H](CO)N2C(=O)c1ccncc1	-	-	.	.	-
O=C(C[C@@H]1C[C@H]2c3cc(NS(=O)(=O)c4ccc(F)cc4)ccc3O[C@H]2[C@H](CO)O1)NCc1ccc(Oc2ccccc2)cc1	150[16.7 µM]	-	.	.	-
Cc1noc(C)c1NC(=O)Nc1ccc2c(c1)CC(=O)N([C@@H](C)CO)C[C@H](C)[C@H](CN(C)Cc1ccc(Cl)c(Cl)c1)O2	-	-	.	.	-
C/C(=N\NC(=O)c1ccc2c(c1)OCO2)c1ccc2c(c1)OCO2	-	-	48	-	-
Fc1cccc(COc2ccccc2C(=S)N2CCCC2)c1	-	-	43	.	-
COc1cc(OC)cc(C(=O)N[C@H](C(=O)Nc2ccccc2N2CCOCC2)C(C)C)c1	-	-	39	-	-
CCC/C=N/NC(=O)c1cccc(Br)c1	-	.	86	-	.
CCOC(=O)c1ccccc1NC(=O)COC(=O)C1CC(=O)N(CCc2ccccc2)C1 (stereo unspecified)	.	.	-	-	.
CCC(=O)N(C)C[C@@H]1Oc2cc(C#CCC3CCCC3)ccc2S(=O)(=O)N([C@H](C)CO)C[C@@H]1C	-	-	.	.	-
COc1ccc(S(=O)(=O)N(C)C[C@H]2OCCCC[C@@H](C)Oc3ccc(NC(=O)Nc4cccc5ccccc45)cc3C(=O)N([C@H](C)CO)C[C@H]2C)cc1	-	-	.	.	-
COc1ccc(-c2[nH]ncc2CNC(C)c2ccccc2Cl)cc1F (stereo unspecified)	-	.	-	-	.
COc1ccc(CN2C(=O)C(CC(=O)NCCCCc3ccccc3)CC(C(=O)N(C)C)=C2C)cc1 (stereo unspecified)	-	-	.	.	-
CCOC(=O)c1c(C)[nH]c(C)c1C(=O)COC(=O)C1CC(=O)N(CCc2ccccc2)C1 (stereo unspecified)	-	-	36	-	-
CCOc1ccccc1-c1c2cc(O)c(=O)cc-2oc2cc(O)c(O)cc12	.	.	42	126	.
COc1ccc(/C=C/C(=O)c2ccccc2)c(OC)c1	.	.	-	-	.
COc1ccc(/C=C/C(=O)N2CCN(c3ccccc3)CC2)cc1S(=O)(=O)N1CCOCC1	.	.	52	-	.
C[C@@H]1CN([C@@H](C)CO)C(=O)c2cccc(NC(=O)C3CCCCC3)c2O[C@H]1CN(C)Cc1ccc(C(F)(F)F)cc1	-	-	.	.	-
COc1cccc(NC(=O)N2C[C@H](O)COC[C@H]3O[C@@H](CC(=O)NCc4ccccc4F)CC[C@@H]32)c1	-	119	.	.	-
C[C@H]1CN([C@@H](C)CO)C(=O)c2cc(C#CC3(O)CCCC3)cnc2O[C@H]1CN(C)Cc1cccnc1	-	.	.	.	-
COc1ccccc1Oc1coc2cc(OC(=O)N3CCOCC3)ccc2c1=O	-	-	-	102	-
O=C(O)c1ccc(S(=O)(=O)c2ccc3c(c2)C(=O)N(NC(=O)c2ccc(O)cc2)C3=O)cc1	-	.	-	-	.
COc1cccc2cc(-c3n[nH]c(=S)n3C)oc12	.	-	-	-	-
CCCNC(=O)N(C)C[C@@H]1Oc2cc(C#CC(C)(C)O)ccc2S(=O)(=O)N([C@H](C)CO)C[C@@H]1C	-	-	.	.	-
O=C(CSc1nnc(N2CCCC2)n1-c1cccc(Cl)c1)N1CCN(c2ccccn2)CC1	-	-	.	.	-
Cc1cc(C)nc(NC(=O)Cc2ccc(Cl)cc2)c1	-	-	33	-	-
